Source: PubChem (several laboratories)
Sampled rows, rich in hits. Any-hit rate of the full collection: about 3.5%.
STAT1 activator – increases IFN-gamma driven STAT1 reporter signal; 2.6% of 200,000 active; AID 932; NIH 3T3 STAT1-luciferase reporter, luminescence; 100% = IFN-gamma alone, no compound; activation (% of control), % at 5.5 µM;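 active means activation above the screen-wide mean activation plus 3 SD, cut at about 130% in these data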
FLuc inh counter – inhibits firefly luciferase, flagging false hits in luciferase inhibition screens; P08659; ATPLite firefly luciferase biochemical luminescence, 10 min; inhibition, % at 10 µM; 1.5% of 200,000 active; AID 1006;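 active means inhibition above about 50% when tested at 10 µM, limit read from the data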
Target sequence (P08659 whole entry, looked up): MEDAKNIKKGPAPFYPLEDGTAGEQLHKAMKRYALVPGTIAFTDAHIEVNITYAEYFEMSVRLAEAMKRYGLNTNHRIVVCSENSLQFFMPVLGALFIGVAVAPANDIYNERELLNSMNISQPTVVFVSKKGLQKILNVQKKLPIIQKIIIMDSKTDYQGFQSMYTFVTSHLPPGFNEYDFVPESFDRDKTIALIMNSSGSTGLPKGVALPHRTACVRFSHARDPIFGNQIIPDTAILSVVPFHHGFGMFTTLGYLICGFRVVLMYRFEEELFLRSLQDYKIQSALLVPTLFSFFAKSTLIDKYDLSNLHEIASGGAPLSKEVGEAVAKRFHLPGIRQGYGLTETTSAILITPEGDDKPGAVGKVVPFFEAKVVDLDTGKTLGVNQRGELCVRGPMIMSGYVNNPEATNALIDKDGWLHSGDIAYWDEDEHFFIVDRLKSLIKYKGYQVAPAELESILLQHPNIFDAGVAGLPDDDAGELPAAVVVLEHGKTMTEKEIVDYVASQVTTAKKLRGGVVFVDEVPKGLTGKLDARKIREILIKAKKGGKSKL
Pf gametocyte – P. falciparum stage V gametocyte viability inhibition; P. falciparum stage V gametocytes, ATP luminescence, 24 h; inhibition, % at 10.9 µM; 0.065% of 150,000 active; AID 743093;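 active means inhibition above the mean plus 3 SD of compounds within the control limits, set per campaign, cut at about 38% in these data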
NF-kB neuron act – compounds increasing NF-kB expression in human neuronal cells; NF-kB reporter expression; active compounds read high; fold change at 12.5 µM; 1.6% of 190,000 active; AID 1239; in the data active means fold change above about 3.3
FLuc act counter – firefly luciferase counter-screen for stimulation assays. activation factor at 10 µM. 200,000 tested, under 10 active. ATPlite luciferase biochemical, luminescence, 10 min; 0 = ATP-free wells, 1 = DMSO control;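 active means luciferase activation factor, scaled between plate controls, of at least 2 with compound at 10 µM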
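test system = cell-free luciferase reagent | medium = PBS as buffer for the ATP substrate | dosing = test compounds dosed from 2 mM stocks in 100% DMSO | incubation = 10 min at ambient temperature | detection = luminescence measurement of luciferase light output | benchmarks = low control with PBS replacing ATP, high control enzyme plus ATP without compound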
APP 5'UTR act – APP 5'UTR luciferase reporter activation; SH-SY5Y APP 5'UTR luciferase reporter, luminescence; zero percent = DMSO vehicle wells; activation, % at 2 µM; 1% of 190,000 active; AID 1276;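 active means activation above a set limit, based on mean plus 3 SD of controls, cut at about 140% in these data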
STAT1 activ conf – STAT1 activation, confirmation assay; 97% of 1,200 active; AID 1262; activation (% of control), % at 5.7 µM; shares compounds with STAT1 activator; NIH 3T3 STAT1-luciferase reporter, IFN-gamma potentiation, luminescence; 100% = IFN-gamma EC80 alone, no compound;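 active means activation above a set limit carried over from the earlier primary STAT1 screen, cut at about 140% in these data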
NFkB act STAT1ct – counter-screen for STAT1 activators: NF-kappaB activation; shares compounds with STAT1 activator; HEK293T NF-kB luciferase reporter, TNF-alpha stimulated, luminescence; 100% = TNF-alpha with vehicle only; activation (% of control), % at 5.7 µM; 43% of 1,200 active;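 active means activation above the mean of solvent-only control wells plus 3 SD, set per campaign, cut at about 130% in these data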;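 further: TNF-alpha given at a submaximal dose yielding about 80% of full reporter signal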
STAT3 act 2 – counter-screen for STAT1 activators: human STAT3 activation. shares compounds with STAT1 activator. U3A cells STAT3-luciferase reporter, IL-6, luminescence; cells lack STAT1; 100 = IL-6 alone, no compound effect. activation (% of control), % at 5.7 µM. 46% of 1,200 active. AID 1316;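 active means activation above the solvent-only control well mean plus 3 SD, set per plate batch, cut at about 110% in these data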;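 further: higher means more STAT3 reporter activation so hits are non-selective activators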
Large screens that a line does not name were inactive (follow-up assays come after a bar, where shown).

O=C(N/N=C/c1ccc(Br)cc1)c1ccc(F)cc1	none
CCC/C=N/Nc1nc2ccccc2s1	STAT1 activator 163, NF-kB neuron act 6 (no result: Pf gametocyte) | STAT1 activ conf 225 | NFkB act STAT1ct 143 | STAT3 act 2 127
S=C(Nc1ccccn1)c1ccccn1	STAT1 activator 153, NF-kB neuron act 20 (no result: Pf gametocyte) | STAT1 activ conf 178 | NFkB act STAT1ct inactive | STAT3 act 2 112
Cc1ccccc1CSc1ncc(C#N)c(N)n1	STAT1 activator 166 (no result: Pf gametocyte) | STAT1 activ conf 169 | NFkB act STAT1ct inactive | STAT3 act 2 inactive
Cc1nc2c(ccc3nc(NC(=O)c4ccc5c(c4)OCCO5)sc32)s1	STAT1 activator 168, FLuc inh counter 86, NF-kB neuron act 5.4 (no result: Pf gametocyte) | STAT1 activ conf 230 | NFkB act STAT1ct inactive | STAT3 act 2 inactive
Cn1c(Cc2ccccc2)nnc1SCC(=O)NCCc1ccccc1	none
CCc1nnc(NC(=O)/C=C/c2cccs2)s1	none
N#CCc1ccc(NC(=O)/C=C/c2ccc([N+](=O)[O-])o2)cc1	STAT1 activator 312 (no result: Pf gametocyte) | STAT1 activ conf 130 | NFkB act STAT1ct 155 | STAT3 act 2 inactive
CCOc1ccccc1NC(=S)/C(=C(\[O-])c1ccc2c(c1)OCCO2)[n+]1ccc(CC)cc1	none (no result: APP 5'UTR act)
Cc1cc(C)c(C)c(OCC(=O)O/N=C(\N)c2ccccn2)c1	none (no result: Pf gametocyte, APP 5'UTR act)
O=C(Nc1ccc2c(c1)OCCO2)c1ccc(Br)s1	STAT1 activator 184, FLuc inh counter 86, NF-kB neuron act 11, APP 5'UTR act 198 | STAT1 activ conf 255 | NFkB act STAT1ct inactive | STAT3 act 2 inactive
COCCn1c(C)cc(C(=O)CSc2nc3ccccc3o2)c1C	STAT1 activator 158, APP 5'UTR act 177 (no result: Pf gametocyte) | STAT1 activ conf 215 | NFkB act STAT1ct inactive | STAT3 act 2 inactive
Cc1cc2ncc(C(=O)Nc3ccccc3)c(C)n2n1	none (no result: Pf gametocyte)
O=C(/C=C/c1ccco1)Nc1ccc(N2CCCC2)cc1	STAT1 activator 158 | STAT1 activ conf 187 | NFkB act STAT1ct 139 | STAT3 act 2 113
CC(=O)NC(CCCN1C(=O)c2ccccc2C1=O)c1nnn(C)n1 (stereo unspecified)	none
CCOC(=O)CSc1nc2cc(OC)ccc2cc1C#N	STAT1 activator 168, NF-kB neuron act 8.1, APP 5'UTR act 173 | STAT1 activ conf 259 | NFkB act STAT1ct 145 | STAT3 act 2 112
COc1ccc2c(c1)C(c1ccc(Cl)cc1)NC(=O)C2 (stereo unspecified)	none (no result: STAT1 activator, FLuc inh counter, NF-kB neuron act, FLuc act counter, APP 5'UTR act)
COc1ccc2nc(SCC(C)=O)c(C#N)cc2c1	STAT1 activator 190, NF-kB neuron act 5.8, APP 5'UTR act 138 | STAT1 activ conf 312 | NFkB act STAT1ct 139 | STAT3 act 2 inactive
Cc1ccc(C(=O)Nc2ccc(SC(F)F)cc2)s1	STAT1 activator 173 | STAT1 activ conf 205 | NFkB act STAT1ct 141 | STAT3 act 2 inactive
CON(C)S(=O)(=O)NC(=O)C1=C(N2CCCC2)COC1=O	none (no result: STAT1 activator, FLuc inh counter, NF-kB neuron act, FLuc act counter, APP 5'UTR act)
Cc1ccc(N=Cc2cccc(O)c2O)c(C)c1	none
FC(F)(F)c1nc(N2CCCC2)ncc1-c1nnnn1-c1ccc(Cl)cc1	none (no result: Pf gametocyte)
CC(c1ccccn1)N(Cc1ccco1)C(=S)Nc1cccc(F)c1 (stereo unspecified)	none
S=c1[nH]cnc2scc(-c3ccc(Br)cc3)c12	none
Cc1cc(C)nc(Nc2n[nH]c(-c3ccccc3Br)n2)n1	none
